Measurements reported in ChEMBL document CHEMBL1144337, “Discovery and structure-activity relationships of 2-benzylpyrrolidine-substituted aryloxypropanols as calcium-sensing receptor antagonists” (Bioorg Med Chem Lett, 2005).

Each compound was assayed on HEK293 (assay: Inhibitory concentration for the inhibition of intracellular [Ca2+] release in HEK cells by using FLIPR technology). Conditions: Homo sapiens.
Format: functional, cell-based
Method in brief: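 HEK cells over-expressing recombinant human calcium-sensing receptor. Intracellular Ca²⁺ release was stimulated with extracellular Ca²⁺, and inhibition by test compound was read by fluorescence on FLIPR. IC50 values are means of two experiments, with standard deviation reported.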

SMILES	IC50 [nM]
N#Cc1c(Cl)cccc1OC[C@H](O)CN1CCCC1Cc1ccccc1 (stereo not given in full)	350
N#Cc1c(Cl)cccc1OC[C@H](O)CN1CCC[C@H]1Cc1ccc(O)cc1	> 30000
COc1ccccc1C[C@@H]1CCCN1C[C@@H](O)COc1cccc(Cl)c1C#N	> 30000
N#Cc1c(Cl)cccc1OC[C@H](O)CN1CCC[C@H]1C(O)c1cccc(F)c1 (stereo not given in full)	2300
N#Cc1c(Cl)cccc1OC[C@H](O)CN1CC[C@@H](O)[C@H]1Cc1ccccc1	1400
N#Cc1c(Cl)cccc1OC[C@H](O)CN1CCC[C@@H]1Cc1ccccc1	> 30000
N#Cc1c(Cl)cccc1OC[C@H](O)CN1CCC(F)(F)[C@H]1Cc1ccccc1	> 30000
N#Cc1c(Cl)cccc1OC[C@H](O)CN1CCC(Cc2ccccc2)C1 (stereo not given in full)	10000
N#Cc1c(Cl)cccc1OC[C@H](O)CN1CCC(Cc2cc(F)ccc2F)CC1	2100
N#Cc1c(Cl)cccc1OC[C@H](O)CN1CCCCC1Cc1ccccc1 (stereo not given in full)	> 30000
CN(C)c1ccc(C[C@@H]2CCCN2C[C@@H](O)COc2cccc(Cl)c2C#N)cc1	1900
COc1cccc(C[C@@H]2CCCN2C[C@@H](O)COc2cccc(Cl)c2C#N)c1	130
COc1ccc(C[C@@H]2CCCN2C[C@@H](O)COc2cccc(Cl)c2C#N)cc1	200
COc1cccc(CC2CCN(C[C@@H](O)COc3cccc(Cl)c3C#N)CC2)c1	640
N#Cc1c(Cl)cccc1OC[C@H](O)CN1CC[C@H](F)[C@H]1Cc1ccccc1	2800
N#Cc1c(Cl)cccc1OC[C@H](O)CN1CCC[C@H]1Cc1ccccc1O	100
COc1ccc(C[C@@H]2CCCN2C[C@@H](O)COc2cccc(Cl)c2C#N)cc1OC	410
CC(C)(Cc1ccc2ccccc2c1)NC[C@@H](O)COc1cccc(Cl)c1C#N	80
N#Cc1c(Cl)cccc1OC[C@H](O)CN1CCCC(Cc2ccccc2)C1 (stereo not given in full)	> 30000
COc1cccc(C(O)[C@@H]2CCCN2C[C@@H](O)COc2cccc(Cl)c2C#N)c1 (stereo not given in full)	> 30000
N#Cc1c(Cl)cccc1OC[C@H](O)CN1CCC[C@H]1Cc1cccc(F)c1	150
COc1ccc(CC2CCN(C[C@@H](O)COc3cccc(Cl)c3C#N)CC2)cc1	> 30000
N#Cc1c(Cl)cccc1OC[C@H](O)CN1CCC(Cc2ccccc2)CC1	2200
N#Cc1c(Cl)cccc1OC[C@H](O)CN1CCC[C@H]1Cc1ccccc1	120

These compounds were tested against Voltage-gated inwardly rectifying potassium channel KCNH2 (Homo sapiens, UniProt Q12809) (assay: Inhibitory concentration against human Kv11.1 ERG potassium channel). Conditions: not given.
Method in brief: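 Inhibition of hERG K+ current, measured by a patch-clamp assay, reported as an IC50.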

Chain of Voltage-gated inwardly rectifying potassium channel KCNH2 (Q12809 whole entry): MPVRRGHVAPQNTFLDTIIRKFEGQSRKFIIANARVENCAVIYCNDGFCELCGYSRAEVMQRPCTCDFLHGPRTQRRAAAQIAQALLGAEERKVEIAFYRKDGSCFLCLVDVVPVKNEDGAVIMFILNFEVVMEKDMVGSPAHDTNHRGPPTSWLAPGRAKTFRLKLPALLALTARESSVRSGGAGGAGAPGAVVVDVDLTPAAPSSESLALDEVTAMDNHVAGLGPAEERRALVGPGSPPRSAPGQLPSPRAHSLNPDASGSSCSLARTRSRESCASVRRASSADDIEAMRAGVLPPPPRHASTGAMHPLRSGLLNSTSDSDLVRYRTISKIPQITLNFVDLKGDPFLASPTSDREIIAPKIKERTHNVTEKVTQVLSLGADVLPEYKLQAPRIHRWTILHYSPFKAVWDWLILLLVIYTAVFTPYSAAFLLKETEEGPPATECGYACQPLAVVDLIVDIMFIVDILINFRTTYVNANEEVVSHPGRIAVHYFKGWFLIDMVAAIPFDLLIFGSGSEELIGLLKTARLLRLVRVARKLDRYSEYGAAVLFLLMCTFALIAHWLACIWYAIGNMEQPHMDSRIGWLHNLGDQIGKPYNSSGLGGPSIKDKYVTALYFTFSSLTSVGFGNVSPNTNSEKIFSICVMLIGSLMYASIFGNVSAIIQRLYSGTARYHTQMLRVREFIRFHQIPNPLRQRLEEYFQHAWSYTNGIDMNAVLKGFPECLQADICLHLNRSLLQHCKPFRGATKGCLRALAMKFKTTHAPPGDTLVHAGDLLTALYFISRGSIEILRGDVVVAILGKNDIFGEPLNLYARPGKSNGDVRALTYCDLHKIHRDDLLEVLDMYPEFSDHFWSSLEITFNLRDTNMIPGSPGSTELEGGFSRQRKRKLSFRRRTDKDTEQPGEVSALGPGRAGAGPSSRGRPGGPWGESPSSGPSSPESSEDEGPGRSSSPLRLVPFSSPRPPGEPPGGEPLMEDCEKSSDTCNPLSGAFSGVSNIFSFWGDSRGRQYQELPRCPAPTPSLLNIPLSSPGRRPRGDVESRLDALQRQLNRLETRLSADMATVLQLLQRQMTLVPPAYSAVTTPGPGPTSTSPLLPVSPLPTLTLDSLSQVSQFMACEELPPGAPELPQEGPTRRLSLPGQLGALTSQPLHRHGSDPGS

SMILES	IC50 [nM]
CC(C)(Cc1ccc2ccccc2c1)NC[C@@H](O)COc1cccc(Cl)c1C#N	194
